{
  "source": "ChEMBL document CHEMBL3877339",
  "about": "“Efficient Semisynthesis of (-)-Pseudoirroratin A from (-)-Flexicaulin A and Assessment of Their Antitumor Activities” (ACS Med Chem Lett, 2017)",
  "key": {"HCT-116 [1]": {"system": "HCT-116", "assay": "Induction of apoptosis in human HCT116 cells cytoplasmic extract assessed as decrease in survivin expression at 0.3125 to 2.5 ug/ml after 48 hrs by Western blot method", "type": "functional, cell-based", "outline": "(§1)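 HCT-116 cells treated at 0–2.5 μg/mL, then split into cytoplasmic and nuclear extracts for Western blotting. The cytoplasmic fraction was probed for cleaved PARP, cleaved caspase-3, phospho-ERK and survivin, with α-tubulin as loading control. The nuclear fraction was probed for HDAC1, with histone H3 as loading control.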"}, "[2]": {"assay": "(§2) Cytotoxicity against human HCT116 cells assessed as reduction in cell viability after 48 hrs by MTT assay", "type": "functional, cell-based", "conditions": "HCT-116, 48 h", "outline": "(§3)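 MTT viability assay over a compound concentration series in colorectal carcinoma cells; IC50 taken from dose–response curves. Mean ± SD of three separate experiments.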"}, "HCT-116 [3]": {"system": "HCT-116", "assay": "as §2", "type": "functional, cell-based", "outline": "as §3"}, "HCT-116 [4]": {"system": "HCT-116", "assay": "Induction of apoptosis in human HCT116 cells assessed as early apoptotic cells at 2 ug/ml after 48 hrs by Annexin V-FITC/propidium iodide staining based flow cytometry (reference value: 3.7%)", "type": "functional"}, "HCT-116 [5]": {"system": "HCT-116", "assay": "Induction of apoptosis in human HCT116 cells assessed as early apoptotic cells at 10 ug/ml after 48 hrs by Annexin V-FITC/propidium iodide staining based flow cytometry (reference value: 3.7%)", "type": "functional"}, "HCT-116 [6]": {"system": "HCT-116", "assay": "Induction of apoptosis in human HCT116 cells assessed as late apoptotic cells at 0.5 ug/ml after 48 hrs by Annexin V-FITC/propidium iodide staining based flow cytometry (reference value: 3.6%)", "type": "functional"}, "HCT-116 [7]": {"system": "HCT-116", "assay": "Induction of apoptosis in human HCT116 cells assessed as early apoptotic cells at 1 ug/ml after 48 hrs by Annexin V-FITC/propidium iodide staining based flow cytometry (reference value: 3.7%)", "type": "functional"}, "HCT-116 [8]": {"system": "HCT-116", "assay": "Induction of apoptosis in human HCT116 cells assessed as necrotic cells at 10 ug/ml after 48 hrs by Annexin V-FITC/propidium iodide staining based flow cytometry (reference value: 1.3%)", "type": "functional"}, "Mus musculus": {"system": "Mus musculus", "assay": "Toxicity in BALB/c mouse xenografted with human HCT116 cells assessed as change in body weight at 20 mg/kg, ip administered every other day for 14 days", "type": "organism-based, HCT-116", "conditions": "in vivo, 336 h"}, "[9]": {"assay": "Downregulation of HDAC1 expression in human HCT116 cells nuclear extract at >0.625 ug/ml after 48 hrs by Western blot method", "type": "functional, cell-based", "conditions": "HCT-116", "outline": "as §1"}, "HCT-116 [10]": {"system": "HCT-116", "assay": "Induction of apoptosis in human HCT116 cells assessed as necrotic cells at 1 ug/ml after 48 hrs by Annexin V-FITC/propidium iodide staining based flow cytometry (reference value: 1.3%)", "type": "functional"}, "HCT-116 [11]": {"system": "HCT-116", "assay": "Induction of apoptosis in human HCT116 cells cytoplasmic extract assessed as increase in cleaved caspase-3 expression at 0.3125 to 2.5 ug/ml after 48 hrs by Western blot method", "type": "functional, cell-based", "outline": "as §1"}, "HCT-116 [12]": {"system": "HCT-116", "assay": "Antitumor activity against human HCT116 cells xenografted in BALB/c nude mouse assessed as inhibition of tumor volume at 20 mg/kg, ip administered every other day for 14 days", "type": "functional, organism-based", "outline": "(§4)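 HCT-116 cells implanted subcutaneously in the flanks of nude mice. Compound given intraperitoneally at 20 mg/kg every other day for 14 days; controls got vehicle. Tumour volume measured per animal at set time points, and tumours excised at study end; mean ± SD, n = 10 per group.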"}, "HCT-116 [13]": {"system": "HCT-116", "assay": "Induction of apoptosis in human HCT116 cells assessed as necrotic cells at 0.5 ug/ml after 48 hrs by Annexin V-FITC/propidium iodide staining based flow cytometry (reference value: 1.3%)", "type": "functional"}, "HCT-116 [14]": {"system": "HCT-116", "assay": "Antitumor activity against human HCT116 cells xenografted in BALB/c nude mouse assessed as inhibition of tumor weight at 20 mg/kg, ip administered every other day for 14 days", "type": "functional, organism-based", "outline": "as §4"}, "HCT-116 [15]": {"system": "HCT-116", "assay": "Induction of apoptosis in human HCT116 cells assessed as necrotic cells at 5 ug/ml after 48 hrs by Annexin V-FITC/propidium iodide staining based flow cytometry (reference value: 1.3%)", "type": "functional"}, "HCT-116 [16]": {"system": "HCT-116", "assay": "Antiproliferative activity against human HCT116 cells at 2.5 ug/ml by light microscopic method", "type": "functional, cell-based", "outline": "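HCT-116 cells grown at relatively high density, untreated or compound-treated, then viewed by light microscopy at 10× magnification.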"}, "HCT-116 [17]": {"system": "HCT-116", "assay": "Induction of apoptosis in human HCT116 cells assessed as necrotic cells at 2 ug/ml after 48 hrs by Annexin V-FITC/propidium iodide staining based flow cytometry (reference value: 1.3%)", "type": "functional"}, "HCT-116 [18]": {"system": "HCT-116", "assay": "Induction of apoptosis in human HCT116 cells assessed as early apoptotic cells at 0.5 ug/ml after 48 hrs by Annexin V-FITC/propidium iodide staining based flow cytometry (reference value: 3.7%)", "type": "functional"}, "HCT-116 [19]": {"system": "HCT-116", "assay": "Induction of apoptosis in human HCT116 cells cytoplasmic extract assessed as increase in cleaved PARP expression at 0.3125 to 2.5 ug/ml after 48 hrs by Western blot method", "type": "functional, cell-based", "outline": "as §1"}, "HCT-116 [20]": {"system": "HCT-116", "assay": "Induction of apoptosis in human HCT116 cells assessed as late apoptotic cells at 2 ug/ml after 48 hrs by Annexin V-FITC/propidium iodide staining based flow cytometry (reference value: 3.6%)", "type": "functional"}, "HCT-116 [21]": {"system": "HCT-116", "assay": "Induction of apoptosis in human HCT116 cells after 48 hrs by Annexin V-FITC/propidium iodide staining based flow cytometry", "type": "functional, cell-based"}, "HCT-116 [22]": {"system": "HCT-116", "assay": "Increase in ERK phosphorylation in human HCT116 cells cytoplasmic extract at 0.3125 to 2.5 ug/ml after 48 hrs by Western blot method", "type": "cell-based", "outline": "as §1"}, "HCT-116 [23]": {"system": "HCT-116", "assay": "Induction of apoptosis in human HCT116 cells assessed as late apoptotic cells at 10 ug/ml after 48 hrs by Annexin V-FITC/propidium iodide staining based flow cytometry (reference value: 3.6%)", "type": "functional"}, "HCT-116 [24]": {"system": "HCT-116", "assay": "Induction of apoptosis in human HCT116 cells assessed as late apoptotic cells at 5 ug/ml after 48 hrs by Annexin V-FITC/propidium iodide staining based flow cytometry (reference value: 3.6%)", "type": "functional"}, "[25]": {"assay": "(§5) Cytotoxicity against human HT-29 cells assessed as reduction in cell viability after 48 hrs by MTT assay", "type": "functional, cell-based", "conditions": "HT-29, 48 h", "outline": "as §3"}, "HT-29": {"system": "HT-29", "assay": "as §5", "type": "functional, cell-based", "outline": "as §3"}, "HCT-116 [26]": {"system": "HCT-116", "assay": "Induction of apoptosis in human HCT116 cells assessed as late apoptotic cells at 1 ug/ml after 48 hrs by Annexin V-FITC/propidium iodide staining based flow cytometry (reference value: 3.6%)", "type": "functional"}, "HCT-116 [27]": {"system": "HCT-116", "assay": "Induction of apoptosis in human HCT116 cells assessed as early apoptotic cells at 5 ug/ml after 48 hrs by Annexin V-FITC/propidium iodide staining based flow cytometry (reference value: 3.7%)", "type": "functional"}},
  "note": "Calls of active or inactive are those of the source. The calls are words filed in the database; no cut-off is given here.",
  "data": [
    {"smiles": "C=C1C(=O)[C@]23[C@H](O)C[C@@H]4C(C)(C)CCC[C@]45CO[C@](O)(C[C@@H]1[C@H]2O)[C@@H]53", "note": "[PSEUDOIRRORATIN A]", "values": [
      {"measurement": "Activity", "setting": "HCT-116 [1]", "value": "Active"},
      {"measurement": "IC50", "setting": "[2]", "value": 4.9, "unit": "µM"},
      {"measurement": "Activity", "setting": "HCT-116 [3]", "value": "Dose-dependent effect"},
      {"measurement": "Activity", "setting": "HCT-116 [4]", "value": 18.3, "unit": "%"},
      {"measurement": "Activity", "setting": "HCT-116 [5]", "value": 33.9, "unit": "%"},
      {"measurement": "Activity", "setting": "HCT-116 [6]", "value": 5.3, "unit": "%"},
      {"measurement": "Activity", "setting": "HCT-116 [7]", "value": 10, "unit": "%"},
      {"measurement": "Activity", "setting": "HCT-116 [8]", "value": 13.8, "unit": "%"},
      {"measurement": "Activity", "setting": "Mus musculus", "value": "Non-Toxic"},
      {"measurement": "Activity", "setting": "[9]", "value": "Active"},
      {"measurement": "Activity", "setting": "HCT-116 [10]", "value": 11.1, "unit": "%"},
      {"measurement": "Activity", "setting": "HCT-116 [11]", "value": "Active"},
      {"measurement": "Activity", "setting": "HCT-116 [12]", "value": "Active"},
      {"measurement": "Activity", "setting": "HCT-116 [13]", "value": 3.1, "unit": "%"},
      {"measurement": "Activity", "setting": "HCT-116 [14]", "value": "Active"},
      {"measurement": "Activity", "setting": "HCT-116 [15]", "value": 21.1, "unit": "%"},
      {"measurement": "Activity", "setting": "HCT-116 [16]", "value": "Active"},
      {"measurement": "Activity", "setting": "HCT-116 [17]", "value": 14.7, "unit": "%"},
      {"measurement": "Activity", "setting": "HCT-116 [18]", "value": 8.5, "unit": "%"},
      {"measurement": "Activity", "setting": "HCT-116 [19]", "value": "Active"},
      {"measurement": "Activity", "setting": "HCT-116 [20]", "value": 27.8, "unit": "%"},
      {"measurement": "Activity", "setting": "HCT-116 [21]", "value": "Dose-dependent effect"},
      {"measurement": "Activity", "setting": "HCT-116 [22]", "value": "Active"},
      {"measurement": "Activity", "setting": "HCT-116 [23]", "value": 30.2, "unit": "%"},
      {"measurement": "Activity", "setting": "HCT-116 [24]", "value": 24.7, "unit": "%"},
      {"measurement": "IC50", "setting": "[25]", "value": 5.9, "unit": "µM"},
      {"measurement": "Activity", "setting": "HT-29", "value": "Dose-dependent effect"},
      {"measurement": "Activity", "setting": "HCT-116 [26]", "value": 17, "unit": "%"},
      {"measurement": "Activity", "setting": "HCT-116 [27]", "value": 26.2, "unit": "%"}
    ]},
    {"smiles": "C=C1C(=O)[C@@]23[C@H](O)C[C@@H]4C(C)(C)CCC[C@@]4(COC(C)=O)[C@@H]2[C@@H](O)C[C@@H]1[C@H]3O", "note": "[FLEXICANLIN A]", "values": [
      {"measurement": "IC50", "setting": "[2]", "value": 7.3, "unit": "µM"},
      {"measurement": "Activity", "setting": "HCT-116 [3]", "value": "Dose-dependent effect"},
      {"measurement": "Activity", "setting": "Mus musculus", "value": "Non-Toxic"},
      {"measurement": "Activity", "setting": "HCT-116 [16]", "value": "Active"},
      {"measurement": "IC50", "setting": "[25]", "value": 10.5, "unit": "µM"},
      {"measurement": "Activity", "setting": "HT-29", "value": "Dose-dependent effect"}
    ]}
  ]
}
